# Measured values as given in ChEMBL document CHEMBL1122384, “Synthesis and evaluation of 24-(isopropyl[75Se]seleno)chol-5-en-3 beta-ol” (J Med Chem, 1983).
# What was measured:
# [1] = species on record: Homo sapiens; assay: Adsorbed radiation dose value was calculated to human spleen; assay type: functional
# Method in brief: (§1)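 Human absorbed radiation dose estimated by the standard MIRD method from rat tissue distribution (% dose/g, 1 h–21 days) and excretion data. Excretion came from three individually caged female rats, with urine and feces collected daily over 21 days.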
# [2] = test system: Rattus norvegicus; assay: Tested for distribution of radioactivity in female rat tissue at 1 hr after intravenous administration in blood; assay type: ADME, organism-based; settings: in vivo
# Method in brief: (§2)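 Female Fischer 344 rats (160–180 g), food and water ad libitum, received 5–10 μCi i.v. via lateral tail vein (1 mL Tween 80–EtOH–saline) under light Et₂O anesthesia. At each time they were anesthetized and decapitated, and organs were rinsed in saline, blotted, weighed and gamma counted. Values are % dose/g, mean and range of 3 rats.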
# [3] = Adrenal/Tissue ratio calculated from percent dose per gram of tissue determined after 1 day intravenous administration from lung; assay type: functional
# Method in brief: (§3)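 Female Fischer 344 rats (160–180 g), fed ad libitum. Steroid dissolved in EtOH, formulated in Tween 80–EtOH–saline, 5–10 μCi in 1 mL given into a lateral tail vein under light Et₂O anesthesia. Organs removed 1 day post-injection, rinsed, blotted, weighed and gamma counted, 3 rats per time point. Ratios taken from adrenal vs tissue % dose/g.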
# [4] = test system: Rattus norvegicus; assay: Tested for distribution of radioactivity in female rat tissue at 1 hr after intravenous administration in liver; assay type: ADME, organism-based; settings: in vivo; method in brief: as §2
# [5] = Adrenal/Tissue ratio calculated from percent dose per gram of tissue determined after 1 day intravenous administration from kidney; assay type: functional; method in brief: as §3
# [6] = test system: Rattus norvegicus; assay: Tested for distribution of radioactivity in female rat tissue at 21 day after intravenous administration in adrenal; assay type: ADME, organism-based; settings: in vivo, 504 h; method in brief: as §2
# [7] = species on record: Homo sapiens; assay: Adsorbed radiation dose value was calculated to human liver; assay type: functional; method in brief: as §1
# [8] = species on record: Homo sapiens; assay: Adsorbed radiation dose value was calculated to human ovaries; assay type: functional, Female gonad; method in brief: as §1
# [9] = Adrenal/Tissue ratio calculated from percent dose per gram of tissue determined after 1 day intravenous administration from blood; assay type: functional; method in brief: as §3
# [10] = test system: Rattus norvegicus; assay: Tested for distribution of radioactivity in female rat tissue at 18 hr after intravenous administration in liver; assay type: ADME, organism-based; settings: in vivo; method in brief: as §2
# [11] = test system: Rattus norvegicus; assay: Tested for distribution of radioactivity in female rat tissue at 24 hr r after intravenous administration in blood; assay type: ADME, organism-based; settings: in vivo; method in brief: as §2
# [12] = test system: Rattus norvegicus; assay: Tested for distribution of radioactivity in female rat tissue at 18 hr after intravenous administration in blood; assay type: ADME, organism-based; settings: in vivo; method in brief: as §2
# [13] = Adrenal/Tissue ratio calculated from percent dose per gram of tissue determined after 1 day intravenous administration from ovaries; assay type: functional; method in brief: as §3
# [14] = test system: Rattus norvegicus; assay: Tested for distribution of radioactivity in female rat tissue at 14d ay after intravenous administration in liver; assay type: ADME, organism-based; settings: in vivo; method in brief: as §2
# [15] = test system: Rattus norvegicus; assay: Tested for distribution of radioactivity in female rat tissue at 7 day after intravenous administration in liver; assay type: ADME, organism-based; settings: in vivo, 168 h
# Method in brief: (§4)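 Female Fischer 344 rats (160–180 g), food and water ad libitum. Se-75-labeled steroid dissolved in EtOH, formulated in Tween 80–EtOH–saline; 5–10 μCi in 1 mL injected into a lateral tail vein under light Et₂O anesthesia. At each time point, 3 rats killed by decapitation under Et₂O. Organs rinsed with saline, blotted, weighed and gamma counted. Values are % dose/g, mean and range.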
# [16] = test system: Rattus norvegicus; assay: Tested for distribution of radioactivity in female rat tissue at 1 hr after intravenous administration in ovaries; assay type: ADME, organism-based; settings: in vivo; method in brief: as §2
# [17] = test system: Rattus norvegicus; assay: Tested for distribution of radioactivity in female rat tissue at 3 day after intravenous administration in adrenal; assay type: ADME, organism-based; settings: in vivo, 72 h; method in brief: as §2
# [18] = test system: Rattus norvegicus; assay: Tested for distribution of radioactivity in female rat tissue at 21 day after intravenous administration in ovaries; assay type: ADME, organism-based; settings: in vivo, 504 h; method in brief: as §2
# [19] = test system: Rattus norvegicus; assay: Tested for distribution of radioactivity in female rat tissue at 21 day after intravenous administration in kidney; assay type: ADME, organism-based; settings: in vivo, 504 h; method in brief: as §2
# [20] = test system: Rattus norvegicus; assay: Tested for distribution of radioactivity in female rat tissue at 7 day after intravenous administration in blood; assay type: ADME, organism-based; settings: in vivo, 168 h; method in brief: as §4
# [21] = test system: Rattus norvegicus; assay: Tested for distribution of radioactivity in female rat tissue at 1 hr after intravenous administration in adrenal; assay type: ADME, organism-based; settings: in vivo; method in brief: as §2
# [22] = Adrenal/Tissue ratio calculated from percent dose per gram of tissue determined after 1 day intravenous administration from pancreas; assay type: functional
# Method in brief: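 Female Fischer 344 rats (160–180 g), food and water ad libitum, lightly anaesthetized with Et2O. [75Se]-labelled steroid was given in Tween 80–EtOH–saline, 5–10 μCi, by lateral tail-vein injection. Rats were killed by decapitation under Et2O; organs were rinsed, blotted, weighed and gamma-counted. Adrenal/tissue ratio is from % dose/g, mean of three rats per time point.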
# [23] = test system: Rattus norvegicus; assay: Tested for distribution of radioactivity in female rat tissue at 24 hr r after intravenous administration in adrenal; assay type: ADME, organism-based; settings: in vivo; method in brief: as §2
# [24] = species on record: Homo sapiens; assay: Adsorbed radiation dose value was calculated to human kidney; assay type: functional; method in brief: as §1
# [25] = test system: Rattus norvegicus; assay: Tested for distribution of radioactivity in female rat tissue at 21 day after intravenous administration in liver; assay type: ADME, organism-based; settings: in vivo, 504 h; method in brief: as §2
# [26] = test system: Rattus norvegicus; assay: Tested for distribution of radioactivity in female rat tissue at 18 hr after intravenous administration in kidney; assay type: ADME, organism-based; settings: in vivo; method in brief: as §2
# [27] = test system: Rattus norvegicus; assay: Tested for distribution of radioactivity in female rat tissue at 3 day after intravenous administration in ovaries; assay type: ADME, organism-based; settings: in vivo, 72 h; method in brief: as §2
# [28] = test system: Rattus norvegicus; assay: Tested for distribution of radioactivity in female rat tissue at 18 hr after intravenous administration in adrenal; assay type: ADME, organism-based; settings: in vivo; method in brief: as §2
smiles,measurement,setting,value
CC(C)[Se]CCC[C@H](C)[C@H]1CC[C@H]2[C@@H]3CC=C4C[C@@H](O)CC[C@]4(C)[C@H]3CC[C@]12C,Dose,[1],3.4 rd mCi-1
same,Dose/g,[2],3.97%
same,Ratio,[3],10.9
same,Dose/g,[4],6.73%
same,Ratio,[5],30
same,Dose/g,[6],15.22%
same,Dose,[7],3.7 rd mCi-1
same,Dose,[8],5.9 rd mCi-1
same,Ratio,[9],67.3
same,Dose/g,[10],2.78%
same,Dose/g,[11],0.71%
same,Dose/g,[12],1%
same,Ratio,[13],9
same,Dose/g,[14],0.5%
same,Dose/g,[15],0.68%
same,Dose/g,[16],2.24%
same,Dose/g,[17],32.32%
same,Dose/g,[18],2.52%
same,Dose/g,[19],0.64%
same,Dose/g,[20],0.26%
same,Dose/g,[21],15.65%
same,Ratio,[22],46.4
same,Dose/g,[23],47.75%
same,Dose,[24],3.8 rd mCi-1
same,Dose/g,[25],0.34%
same,Dose/g,[26],1.87%
same,Dose/g,[27],3.81%
same,Dose/g,[28],42.97%
